According to ChEMBL document CHEMBL1275462 (Antimicrob Agents Chemother, 2008):
Converted amounts (≈) assume the structure as drawn. The source made the active and inactive calls. The calls are words filed in the database; no cut-off is given here.

Columns and labels:
Staphylococcus aureus [1] = test: Antimicrobial activity against vancomycin-intermediate Staphylococcus aureus Mu50 by Etest; format: functional
Outline: (§1)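 Etest and population analysis: overnight cultures plated on TSA with increasing vancomycin, oxacillin or BPR, CFU counted after 48 h at 37°C. For VRSA strains, vancomycin plates also run with constant 1 µg/ml BPR. Vancomycin Etest read after overnight 37°C incubation on TSA with or without 1 µg/ml BPR.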

Staphylococcus aureus [2] = test: Antimicrobial activity against vancomycin-intermediate Staphylococcus aureus JH9 obtained from bacteremic patient by Etest; format: functional; outline: as §1
Staphylococcus aureus [3] = test: Antimicrobial activity against vancomycin-resistant Staphylococcus aureus VRS1 by Etest; format: functional; outline: as §1
Staphylococcus aureus [4] = test: Antimicrobial activity against oxacillin-resistant Staphylococcus aureus COLVA harboring Tn1546 transposon by Etest; format: functional; outline: as §1
Staphylococcus aureus [5] = test: Antimicrobial activity against methicillin-resistant Staphylococcus aureus E2125 by Etest; format: functional
Outline: (§2)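 Etest (manufacturer's method) and population analysis: overnight cultures serially diluted and plated on TSA with increasing oxacillin or BPR, CFU counted after 48 h at 37°C. Colonies from subpopulations growing at high oxacillin or BPR were picked, restreaked on antibiotic-free TSA for three passages, then retested by population analysis.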

Staphylococcus aureus [6] = test: Antimicrobial activity against methicillin-resistant Staphylococcus aureus HPV107 by Etest; format: functional; outline: as §2
Staphylococcus aureus [7] = test: Antimicrobial activity against methicillin-resistant Staphylococcus aureus BK2464 by Etest; format: functional; outline: as §2
Staphylococcus aureus [8] = test: Antimicrobial activity against methicillin-resistant Staphylococcus aureus HDE288 by Etest; format: functional; outline: as §2
Staphylococcus aureus [9] = test: Antimicrobial activity against methicillin-resistant Staphylococcus aureus BK2529 by Etest; format: functional; outline: as §2
Staphylococcus aureus [10] = test: Antimicrobial activity against methicillin-resistant Staphylococcus aureus HAR24 by Etest; format: functional; outline: as §2
Staphylococcus aureus [11] = test: Antimicrobial activity against methicillin-resistant Staphylococcus aureus HAR22 by Etest; format: functional; outline: as §2
Staphylococcus aureus [12] = test: Antimicrobial activity against methicillin-resistant Staphylococcus aureus USA300 by Etest; format: functional; outline: as §2
Staphylococcus aureus [13] = test: Antimicrobial activity against methicillin-resistant Staphylococcus aureus COL by Etest; format: functional; outline: as §2
Staphylococcus aureus [14] = test: Antimicrobial activity against methicillin-resistant Staphylococcus aureus HU25 by Etest; format: functional; outline: as §2
Staphylococcus aureus [15] = test: Antimicrobial activity against methicillin-resistant Staphylococcus aureus E2125 assessed as concentration required for bacterial subpopulation growth; format: functional; outline: as §2
Staphylococcus aureus [16] = test: Antimicrobial activity against methicillin-resistant Staphylococcus aureus HPV107 assessed as concentration required for bacterial subpopulation growth; format: functional; outline: as §2
Staphylococcus aureus [17] = test: Antimicrobial activity against methicillin-resistant Staphylococcus aureus BK2464 assessed as concentration required for bacterial subpopulation growth; format: functional; outline: as §2
Staphylococcus aureus [18] = test: Antimicrobial activity against methicillin-resistant Staphylococcus aureus HDE288 assessed as concentration required for bacterial subpopulation growth; format: functional; outline: as §2
Staphylococcus aureus [19] = test: Antimicrobial activity against methicillin-resistant Staphylococcus aureus BK2529 assessed as concentration required for bacterial subpopulation growth; format: functional; outline: as §2
Staphylococcus aureus [20] = test: Antimicrobial activity against methicillin-resistant Staphylococcus aureus HAR24 assessed as concentration required for bacterial subpopulation growth; format: functional; outline: as §2
Staphylococcus aureus [21] = test: Antimicrobial activity against methicillin-resistant Staphylococcus aureus HAR22 assessed as concentration required for bacterial subpopulation growth; format: functional; outline: as §2
Staphylococcus aureus [22] = test: Antimicrobial activity against methicillin-resistant Staphylococcus aureus USA300 assessed as concentration required for bacterial subpopulation growth; format: functional; outline: as §2
Staphylococcus aureus [23] = test: Antimicrobial activity against methicillin-resistant Staphylococcus aureus HU25 assessed as concentration required for bacterial subpopulation growth; format: functional; outline: as §2
Staphylococcus aureus [24] = test: Antimicrobial activity against methicillin-resistant Staphylococcus aureus E2125 assessed as concentration required for minimum inhibition of oxacillin-resistant subpopulation growth by Etest; format: functional; outline: as §2
Staphylococcus aureus [25] = test: Antimicrobial activity against methicillin-resistant Staphylococcus aureus HPV107 assessed as concentration required for minimum inhibition of oxacillin-resistant subpopulation growth by Etest; format: functional; outline: as §2
Staphylococcus aureus [26] = test: Antimicrobial activity against methicillin-resistant Staphylococcus aureus BK2464 assessed as concentration required for minimum inhibition of oxacillin-resistant subpopulation growth by Etest; format: functional; outline: as §2
Staphylococcus aureus [27] = test: Antimicrobial activity against methicillin-resistant Staphylococcus aureus HDE288 assessed as concentration required for minimum inhibition of oxacillin-resistant subpopulation growth by Etest; format: functional; outline: as §2
Staphylococcus aureus [28] = test: Antimicrobial activity against methicillin-resistant Staphylococcus aureus BK2529 assessed as concentration required for minimum inhibition of oxacillin-resistant subpopulation growth by Etest; format: functional; outline: as §2
Staphylococcus aureus [29] = test: Antimicrobial activity against methicillin-resistant Staphylococcus aureus HAR24 assessed as concentration required for minimum inhibition of oxacillin-resistant subpopulation growth by Etest; format: functional; outline: as §2
Staphylococcus aureus [30] = test: Antimicrobial activity against methicillin-resistant Staphylococcus aureus HAR22 assessed as concentration required for minimum inhibition of oxacillin-resistant subpopulation growth by Etest; format: functional; outline: as §2
Staphylococcus aureus [31] = test: Antimicrobial activity against methicillin-resistant Staphylococcus aureus USA300 assessed as concentration required for minimum inhibition of oxacillin-resistant subpopulation growth by Etest; format: functional; outline: as §2
Staphylococcus aureus [32] = test: Antimicrobial activity against methicillin-resistant Staphylococcus aureus COL assessed as reduction in viable bacterial titer after 24 hrs in presence of 10 times compound MIC; format: functional
Staphylococcus aureus [33] = test: Bactericidal activity against methicillin-resistant Staphylococcus aureus COL assessed as reduction in viable bacterial titer after 24 hrs at 10 times MIC; format: functional, organism-based
Outline: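 Time-kill: exponentially growing COL cultures (OD620 0.2, about 10^8 CFU/ml at zero time) given 10× MIC of drug under aerobic conditions. Untreated control. Aliquots taken at intervals, serially diluted, plated on TSA, colonies counted after 48 h at 37°C.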

MecA = target: T1, MecA (Staphylococcus aureus, UniProt Q7DHH4); test: Inhibition of methicillin-resistant Staphylococcus aureus COL PBP2a by competitive assay; design: species or system Staphylococcus aureus subsp. aureus COL
T1 sequence (Q7DHH4 whole entry): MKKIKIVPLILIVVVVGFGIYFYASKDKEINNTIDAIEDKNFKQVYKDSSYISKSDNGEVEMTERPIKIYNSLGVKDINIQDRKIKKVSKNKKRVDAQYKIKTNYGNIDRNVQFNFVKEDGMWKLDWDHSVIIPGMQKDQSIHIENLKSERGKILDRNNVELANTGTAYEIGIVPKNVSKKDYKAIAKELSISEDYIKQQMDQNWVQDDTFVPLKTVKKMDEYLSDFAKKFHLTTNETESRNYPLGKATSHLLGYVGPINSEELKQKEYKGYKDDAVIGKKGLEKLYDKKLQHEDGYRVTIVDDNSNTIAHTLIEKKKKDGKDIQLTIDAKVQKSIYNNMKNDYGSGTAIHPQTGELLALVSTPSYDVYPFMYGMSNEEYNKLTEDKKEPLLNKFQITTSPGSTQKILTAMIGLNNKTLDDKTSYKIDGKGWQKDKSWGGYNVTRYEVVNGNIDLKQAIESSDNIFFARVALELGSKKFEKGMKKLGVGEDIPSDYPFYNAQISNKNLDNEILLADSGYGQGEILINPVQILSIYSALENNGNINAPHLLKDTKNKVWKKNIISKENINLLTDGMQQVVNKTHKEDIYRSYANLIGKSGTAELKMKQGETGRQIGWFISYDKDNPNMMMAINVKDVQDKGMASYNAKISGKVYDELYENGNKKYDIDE
Outline: (§3)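 Purified soluble PBP 2A (mecA expressed in E. coli, 97% pure) at 0.8 µM, preincubated with drug 30 min at 30°C. Then 20 µM Bocillin FL added for 10 min at 37°C, quenched with SDS-PAGE buffer and boiled. Drug range 0.5–20 µM; for IC50, BPR 0.5–200 µM or oxacillin 5–6,000 µM. Curve fitting.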

[34] = target: T2, MecA (Staphylococcus aureus) (UniProt Q7DHH4); test: Inhibition of methicillin-resistant Staphylococcus aureus 67-O PBP2a by competitive assay
T2 sequence (whole entry): T1 sequence (Q7DHH4 whole entry)

[35] = target: T2, MecA (Staphylococcus aureus); test: Inhibition of methicillin-resistant Staphylococcus aureus COL PBP2a at 10 uM by competitive assay; settings: Staphylococcus aureus subsp. aureus COL; outline: as §3
[36] = target: T2, MecA (Staphylococcus aureus); test: Displacement of benzyl-[14C]penicillin from Staphylococcus aureus PBP2a RU130 mutant at 2500 ug/ml by in vitro competitive assay; settings: Staphylococcus aureus subsp. aureus COL
Outline: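 Membranes from PBP 2 insertional mutant RU130 (Tn551 in transpeptidase domain), late exponential phase, 150 µg protein, preincubated with increasing oxacillin or BPR 10 min at 30°C. Then labelled with 20 µg/ml benzyl[14C]penicillin 10 min at 37°C and stopped with excess unlabelled penicillin in SDS. SDS-PAGE with phosphor screen exposure for 2 weeks.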

Work on CN[C@H](CC(C)C)C(=O)N[C@H]1C(=O)N[C@@H](CC(N)=O)C(=O)N[C@H]2C(=O)N[C@H]3C(=O)N[C@H](C(=O)N[C@H](C(=O)O)c4cc(O)cc(O)c4-c4cc3ccc4O)[C@H](O)c3ccc(c(Cl)c3)Oc3cc2cc(c3O[C@@H]2O[C@H](CO)[C@@H](O)[C@H](O)[C@H]2O[C@H]2C[C@](C)(N)[C@H](O)[C@H](C)O2)Oc2ccc(cc2Cl)[C@H]1O [VANCOMYCIN] yielded an MIC (Staphylococcus aureus [1]) of 6 µg/mL (≈ 4.14 µM), an MIC (Staphylococcus aureus [2]) of 6 µg/mL (≈ 4.14 µM) and an MIC (Staphylococcus aureus [3]) of over 800 µg/mL. For the same molecule, the MIC (Staphylococcus aureus [4]) was 800 µg/mL (≈ 552 µM).
Cc1onc(-c2ccccc2)c1C(=O)N[C@@H]1C(=O)N2[C@@H]1SC(C)(C)[C@@H]2C(=O)O [OXACILLIN] gave an MIC (Staphylococcus aureus [5]) of 6 µg/mL (≈ 14.9 µM), an MIC (Staphylococcus aureus [6]) of 0.8 µg/mL (≈ 1.99 µM) and an MIC (Staphylococcus aureus [7]) of 12.5 µg/mL (≈ 31.1 µM). It also gave an MIC (Staphylococcus aureus [8]) of 0.8 µg/mL (≈ 1.99 µM), an MIC (Staphylococcus aureus [9]) of 1.5 µg/mL (≈ 3.74 µM) and an MIC (Staphylococcus aureus [10]) of 100 µg/mL (≈ 249 µM). The MIC (Staphylococcus aureus [11]) was 100 µg/mL (≈ 249 µM), the MIC (Staphylococcus aureus [12]) was 0.8 µg/mL (≈ 1.99 µM) and the MIC (Staphylococcus aureus [13]) was over 800 µg/mL. It also gave an MIC (Staphylococcus aureus [14]) of 400 µg/mL (≈ 996 µM), an Activity (Staphylococcus aureus [15]) of 400 µg/mL and an Activity (Staphylococcus aureus [16]) of 400 µg/mL. The Activity (Staphylococcus aureus [17]) was 400 µg/mL, the Activity (Staphylococcus aureus [18]) was 400 µg/mL and the Activity (Staphylococcus aureus [19]) was 400 µg/mL. The Activity (Staphylococcus aureus [20]) was 800 µg/mL, the Activity (Staphylococcus aureus [21]) was 400 µg/mL and the Activity (Staphylococcus aureus [22]) was 800 µg/mL. The Activity (Staphylococcus aureus [23]) was 800 µg/mL, the Activity (Staphylococcus aureus [24]) was 400 µg/mL and the Activity (Staphylococcus aureus [25]) was 100 µg/mL. It also gave an Activity (Staphylococcus aureus [26]) of 200 µg/mL, an Activity (Staphylococcus aureus [27]) of 200 µg/mL and an Activity (Staphylococcus aureus [28]) of 200 µg/mL. It also gave an Activity (Staphylococcus aureus [29]) of 800 µg/mL, an Activity (Staphylococcus aureus [30]) of 800 µg/mL and an Activity (Staphylococcus aureus [31]) of 400 µg/mL. For the same molecule, the MIC (Staphylococcus aureus [1]) was over 800 µg/mL, the MIC (Staphylococcus aureus [2]) was 3 µg/mL (≈ 7.47 µM) and the MIC (Staphylococcus aureus [3]) was over 800 µg/mL. For the same molecule, the MIC (Staphylococcus aureus [4]) was 800 µg/mL (≈ 1990 µM), the fold reduction in CFU (Staphylococcus aureus [32]) was 1000 fold and the Activity (Staphylococcus aureus [33]) was “inactive”. It also gave an IC50 (MecA) of 710 µM, an Activity [34] of 300 µg/mL and an inhibition [35] of 5%. The Activity [36] was “Active”.
